Results on three compounds are retold here after paper PMC2634825 (Molecular pharmaceutics, 2009).

“Also recorded” adds a separate entry of the source.

Series [1] in a line: Biodistribution in athymic nude mice bearing MDA-MB-435 breast cancer xenografts. The following applies: mouse; for tissue to tissue ratio at 2 h: female, athymic nu/nu, tumor and muscle, iv, total radioactivity; for tissue uptake at 0.5 h / tissue uptake at 2 h: in vivo; for tissue uptake at 0.5 h: 30 min p.i.; for tissue uptake at 2 h: 120 min p.i. The class given is in vivo. The method, boiled down:
(§1)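 Female athymic nu/nu mice (4–5 weeks old) received 5 × 10⁶ cells s.c. into both mammary fat pads (MDA-MB-435) or both upper flanks (U87MG) and were used 2–4 weeks later with 0.05–0.4 g tumors. Each got ~2 μCi of HPLC-purified tracer in 0.1 mL saline i.v. via the tail vein. Four mice per time point were killed at 30, 60 and 120 min by pentobarbital overdose. Organs were weighed and γ-counted as %ID/g; T/B values are means ± SD.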

Series [2] is described as follows: Biodistribution in athymic nude mice bearing U87MG glioma xenografts. The class given is in vivo. The conditions noted are these: mouse; for tissue to tissue ratio at 0.5 h / tissue to tissue ratio at 2 h: female, athymic nu/nu, iv, total radioactivity; for tissue uptake at 0.5 h / tissue uptake at 2 h: in vivo; for tissue uptake at 0.5 h: 30 min p.i.; for tissue uptake at 2 h: 120 min p.i. The method, boiled down:
as §1

The test system of another series is tumor-bearing mouse. Put plainly: Blocking experiment. The class given is in vivo, mice. The method, boiled down: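 Tumour-bearing nude mice were given ~2 μCi of the 99mTc-labelled tracer i.v. together with ~350 μg (~14 mg/kg) excess unlabelled cyclic RGD dimer. The blocker was dissolved in the dose solution at 1.75 mg/mL and filtered. Four animals were killed at 1 h p.i. by pentobarbital overdose, and organ %ID/g was compared with unblocked animals at the same time point.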

Another series concerns normal athymic nude mice. Put plainly: Metabolism study. Format: in vivo. The method, boiled down:
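Two normal athymic nude mice per tracer each received 100–120 μCi i.v. via the tail vein. Urine was collected by manual void at 30 and 120 min, mixed with an equal volume of 20% aqueous acetonitrile, centrifuged at 8,000 rpm and filtered (0.20 μ). Feces collected at 2 h were suspended in 2 mL 20% acetonitrile, vortexed and centrifuged.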

Series [3] has as its system athymic nude mice bearing U87MG glioma xenografts. Briefly: Biodistribution in athymic nude mice bearing U87MG glioma xenografts. Format: in vivo. The following applies: over the 2 h study period. The method, boiled down:
as §1

Setting [4] is: kidney uptake, MDA-MB-435 model.
Where [5] appears, read: muscle uptake, MDA-MB-435 model.
Setting [6] is: tumor uptake, MDA-MB-435 breast tumor.
Where [7] appears, read: blood uptake (blood clearance), U87MG model.

The tissue uptake is the share of the injected amount in each gram of the tissue. A lower tissue uptake goes with little accumulation. As for `N=C(N)NCCC[C@@H]1NC(=O)[C@H](CCCCNC(=O)CCOCCOCCOCCOCCNC(=O)CC[C@H](NC(=O)c2ccc(NN)nc2)C(=O)NCCOCCOCCOCCOCCC(=O)NCCCC[C@@H]2NC(=O)[C@@H](Cc3ccccc3)NC(=O)[C@H](CC(=O)O)NC(=O)CNC(=O)[C@H](CCCNC(=N)N)NC2=O)NC(=O)[C@@H](Cc2ccccc2)NC(=O)[C@H](CC(=O)O)NC(=O)CNC1=O` [^99mTc-2PEG4-dimer, [^99mTc(HYNIC-2PEG4-dimer)(tricine)(TPPTS)], metal not drawn], the tissue to tissue ratio at 2 h came to 6.52 ± 1.72 in series [1]; 3.33 ± 0.64 in series [2] (tumor and liver); 29.1 ± 8.54 in series [2] (tumor and whole blood). Besides, the tissue uptake at 0.5 h worked out at 14.4 ± 4.09 %ID/g in series [1] (setting [4]); 2.97 ± 0.63 %ID/g in series [1] (liver uptake, MDA-MB-435 model); 1.76 ± 0.56 %ID/g in series [1] (setting [5]); 5.2 ± 1.74 %ID/g in series [1] (setting [6]); 20.8 ± 2.32 %ID/g in series [2] (kidney uptake, U87MG model); 2.18 ± 0.37 %ID/g in series [2] (muscle uptake, U87MG model). The compound also returned a tissue uptake at 0.5 h in series [2] (tumor uptake, U87MG glioma) of 11.2 ± 1.96 %ID/g. In addition, the tissue uptake at 2 h stood at 13.8 ± 5.36 %ID/g in series [1] (setting [4]); 3.27 ± 1.09 %ID/g in series [1] (liver uptake, MDA-MB-435 model); 1.51 ± 0.35 %ID/g in series [1] (setting [5]); 9.77 ± 2.66 %ID/g in series [1] (setting [6]); 10.2 ± 1.37 %ID/g in series [2] (kidney uptake, U87MG model); 1.27 ± 0.2 %ID/g in series [2] (muscle uptake, U87MG model). For the same compound, in series [2] (tumor uptake, U87MG glioma), the tissue uptake at 2 h was found to be 8.31 ± 2.31 %ID/g. For the same compound, the tissue to tissue ratio at 0.5 h in series [2] (tumor and liver) stood at 2.59 ± 0.45; in series [2] (tumor and whole blood), 9.63 ± 1.32. The “uptake in the blood and kidneys in the presence of E[c(RGDfK)]2” value in the series on tumor-bearing mouse (60 min p.i., versus without blocking agent) is “comparable”. Moreover, in the series with tumor-bearing mouse (result in words), the “tumor uptake on co-injection of excess E[c(RGDfK)]2” value is “partially blocked”. In addition, in the series on normal athymic nude mice (urine and feces over 2 h), the “metabolic stability during excretion from renal and hepatobiliary routes” value was “high metabolic stability; also recorded: remained intact; also recorded: very high metabolic stability”.
In the case of `N=C(N)NCCC[C@@H]1NC(=O)[C@H](CCCCNC(=O)CCOCCOCCOCCOCCNC(=O)CC[C@H](NC(=O)CCOCCOCCOCCOCCNC(=O)c2ccc(NN)nc2)C(=O)NCCOCCOCCOCCOCCC(=O)NCCCC[C@@H]2NC(=O)[C@@H](Cc3ccccc3)NC(=O)[C@H](CC(=O)O)NC(=O)CNC(=O)[C@H](CCCNC(=N)N)NC2=O)NC(=O)[C@@H](Cc2ccccc2)NC(=O)[C@H](CC(=O)O)NC(=O)CNC1=O` [^99mTc-3PEG4-dimer, [^99mTc(HYNIC-3PEG4-dimer)(tricine)(TPPTS)], metal not drawn], the tissue to tissue ratio at 0.5 h was 2.13 ± 0.87 in series [2] (tumor and liver); 6.72 ± 2.88 in series [2] (tumor and whole blood). Besides, the tissue to tissue ratio at 2 h was found to be 3.49 ± 1.64 in series [2] (tumor and liver); 48.8 ± 18.7 in series [2] (tumor and whole blood). The tissue uptake at 0.5 h in series [2] (setting [7]) was 1.02 ± 0.22 %ID/g; in series [2] (kidney uptake, U87MG model) it was 17.6 ± 0.73 %ID/g; in series [2] (liver uptake, U87MG model), 3.14 ± 0.18 %ID/g; in series [2] (muscle uptake, U87MG model), 1.45 ± 0.2 %ID/g; in series [2] (tumor uptake, U87MG glioma), 8.17 ± 0.68 %ID/g. The tissue uptake at 2 h in series [2] (setting [7]) is 0.17 ± 0.02 %ID/g; in series [2] (kidney uptake, U87MG model), 9.89 ± 1.2 %ID/g; in series [2] (liver uptake, U87MG model), 2.92 ± 0.77 %ID/g; in series [2] (muscle uptake, U87MG model), 1 ± 0.22 %ID/g; in series [2] (tumor uptake, U87MG glioma), 9.74 ± 3.22 %ID/g; in series [2] (tumor uptake, U87MG glioma, tumor size 0.5 g – 1.6 g or 500 – 1700 mm^3) it was 4 to 6 %ID/g. This compound displayed a tissue uptake at 2 h in series [2] (tumor uptake, U87MG glioma, tumor size <0.05 g or <50 mm^3) of 2 to 4 %ID/g. Also, the “glioma uptake relative to ^99mTc-PEG4-monomer” value in series [3] is recorded as approximately 3 ×. In addition, the “metabolism during excretion from the hepatobiliary route” value in the series on normal athymic nude mice (feces at 120 min p.i.) was ~ 30%. Moreover, the “metabolic stability during excretion from the renal route” value with normal athymic nude mice (urine at 30 and 120 min p.i.) was “remained intact”.
In the case of `N=C(N)NCCC[C@@H]1NC(=O)[C@H](CCCCNC(=O)CC[C@H](NC(=O)CCOCCOCCOCCOCCNC(=O)c2ccc(NN)nc2)C(=O)NCCCC[C@@H]2NC(=O)[C@@H](Cc3ccccc3)NC(=O)[C@H](CC(=O)O)NC(=O)CNC(=O)[C@H](CCCNC(=N)N)NC2=O)NC(=O)[C@@H](Cc2ccccc2)NC(=O)[C@H](CC(=O)O)NC(=O)CNC1=O` [^99mTc-PEG4-dimer, [^99mTc(HYNIC-PEG4-dimer)(tricine)(TPPTS)], metal not drawn, reference compound], the tissue to tissue ratio at 2 h in series [1] came out at 2.91 ± 0.6. In series [1] (setting [6]), this compound had a tissue uptake at 0.5 h of 3.49 ± 0.62 %ID/g and a tissue uptake at 2 h of 3.82 ± 0.54 %ID/g.
